Measurements published in ChEMBL document CHEMBL1123542, “Alpha-adrenoreceptor reagents. 4. Resolution of some potent selective prejunctional alpha 2-adrenoreceptor antagonists” (J Med Chem, 1986).

Columns and labels:
[1] = molecular target: T1, Adrenergic receptor alpha-1 (Rattus norvegicus, UniProt P15823+P23944+P43140); experiment: Displacement of [3H]prazosin from alpha-1 adrenergic receptor from rat brain cerebral cortex; assay type: tissue-based
T1 sequence (P15823 whole entry): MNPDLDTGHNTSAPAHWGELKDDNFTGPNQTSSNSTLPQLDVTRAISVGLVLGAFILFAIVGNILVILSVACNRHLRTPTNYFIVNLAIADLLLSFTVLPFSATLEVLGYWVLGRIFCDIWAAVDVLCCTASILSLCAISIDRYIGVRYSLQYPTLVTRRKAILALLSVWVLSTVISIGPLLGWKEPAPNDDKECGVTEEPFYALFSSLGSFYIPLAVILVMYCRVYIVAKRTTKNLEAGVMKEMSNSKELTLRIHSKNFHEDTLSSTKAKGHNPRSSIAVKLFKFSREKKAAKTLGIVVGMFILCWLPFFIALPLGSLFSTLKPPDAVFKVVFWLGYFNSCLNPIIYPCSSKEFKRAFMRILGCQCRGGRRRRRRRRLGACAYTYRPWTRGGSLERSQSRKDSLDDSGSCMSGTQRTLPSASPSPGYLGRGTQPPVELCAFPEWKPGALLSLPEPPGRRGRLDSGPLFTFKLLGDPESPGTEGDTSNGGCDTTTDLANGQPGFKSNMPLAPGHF
T1 sequence (P23944 whole entry): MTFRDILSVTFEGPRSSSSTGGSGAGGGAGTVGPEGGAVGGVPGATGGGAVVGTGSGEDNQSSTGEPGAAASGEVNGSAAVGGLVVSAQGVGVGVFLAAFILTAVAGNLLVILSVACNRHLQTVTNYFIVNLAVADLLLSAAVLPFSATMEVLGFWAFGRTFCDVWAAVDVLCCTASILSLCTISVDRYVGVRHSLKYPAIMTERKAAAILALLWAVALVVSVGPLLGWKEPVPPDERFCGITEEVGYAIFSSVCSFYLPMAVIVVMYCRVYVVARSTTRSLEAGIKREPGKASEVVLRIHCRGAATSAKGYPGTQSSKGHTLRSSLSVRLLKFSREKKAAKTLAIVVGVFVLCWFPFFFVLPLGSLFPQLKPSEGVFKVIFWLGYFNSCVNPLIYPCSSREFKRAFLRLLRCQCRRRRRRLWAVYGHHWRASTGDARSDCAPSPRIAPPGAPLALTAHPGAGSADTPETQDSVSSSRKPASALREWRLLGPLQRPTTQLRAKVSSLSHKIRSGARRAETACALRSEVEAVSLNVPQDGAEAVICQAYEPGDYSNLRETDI
T1 sequence (P43140 whole entry): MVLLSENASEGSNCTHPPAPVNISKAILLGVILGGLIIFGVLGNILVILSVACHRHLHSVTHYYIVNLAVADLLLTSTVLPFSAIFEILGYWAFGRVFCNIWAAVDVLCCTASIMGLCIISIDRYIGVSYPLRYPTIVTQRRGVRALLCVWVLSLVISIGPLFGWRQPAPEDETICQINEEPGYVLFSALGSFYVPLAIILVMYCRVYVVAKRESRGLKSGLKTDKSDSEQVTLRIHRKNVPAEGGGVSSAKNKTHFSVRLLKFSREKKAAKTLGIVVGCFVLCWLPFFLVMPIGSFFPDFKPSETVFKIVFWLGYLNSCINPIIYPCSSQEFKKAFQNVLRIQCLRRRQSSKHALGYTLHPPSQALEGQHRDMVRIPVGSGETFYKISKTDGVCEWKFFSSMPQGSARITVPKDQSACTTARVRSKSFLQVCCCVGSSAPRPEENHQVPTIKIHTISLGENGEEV
Method in brief: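 Rat cerebral cortical membranes. Ki (nM) from displacement of saturable [3H]prazosin binding at α1 sites.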

[2] = molecular target: T2, Adrenergic receptor alpha-2 (Rattus norvegicus, UniProt P22086+P19328+P22909); experiment: Displacement of [3H]idazoxan from alpha-2 adrenergic receptor from rat brain cerebral cortex.; assay type: tissue-based
T2 sequence (P22086 whole entry): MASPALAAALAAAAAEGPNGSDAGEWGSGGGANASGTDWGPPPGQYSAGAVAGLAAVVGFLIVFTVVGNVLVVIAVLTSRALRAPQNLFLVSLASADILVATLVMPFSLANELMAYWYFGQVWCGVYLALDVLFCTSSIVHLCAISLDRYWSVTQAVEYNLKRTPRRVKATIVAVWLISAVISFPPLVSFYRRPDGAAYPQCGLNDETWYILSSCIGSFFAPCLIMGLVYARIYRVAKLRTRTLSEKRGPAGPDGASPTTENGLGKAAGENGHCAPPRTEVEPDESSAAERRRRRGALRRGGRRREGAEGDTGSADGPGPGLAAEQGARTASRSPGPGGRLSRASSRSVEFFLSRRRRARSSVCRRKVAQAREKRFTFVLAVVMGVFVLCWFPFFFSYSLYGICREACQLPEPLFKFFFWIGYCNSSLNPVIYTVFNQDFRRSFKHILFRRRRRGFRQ
T2 sequence (P19328 whole entry): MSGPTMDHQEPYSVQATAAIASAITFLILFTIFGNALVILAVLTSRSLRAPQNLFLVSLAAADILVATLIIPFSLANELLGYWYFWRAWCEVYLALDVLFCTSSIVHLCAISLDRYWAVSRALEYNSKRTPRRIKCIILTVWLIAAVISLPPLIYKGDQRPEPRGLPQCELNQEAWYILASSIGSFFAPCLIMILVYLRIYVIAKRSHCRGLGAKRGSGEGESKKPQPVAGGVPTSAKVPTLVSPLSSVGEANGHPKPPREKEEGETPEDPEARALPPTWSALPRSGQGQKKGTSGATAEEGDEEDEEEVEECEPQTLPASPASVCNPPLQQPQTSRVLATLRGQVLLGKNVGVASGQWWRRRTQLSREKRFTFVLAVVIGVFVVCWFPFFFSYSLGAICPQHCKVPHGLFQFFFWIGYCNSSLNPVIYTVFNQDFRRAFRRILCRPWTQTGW
T2 sequence (P22909 whole entry): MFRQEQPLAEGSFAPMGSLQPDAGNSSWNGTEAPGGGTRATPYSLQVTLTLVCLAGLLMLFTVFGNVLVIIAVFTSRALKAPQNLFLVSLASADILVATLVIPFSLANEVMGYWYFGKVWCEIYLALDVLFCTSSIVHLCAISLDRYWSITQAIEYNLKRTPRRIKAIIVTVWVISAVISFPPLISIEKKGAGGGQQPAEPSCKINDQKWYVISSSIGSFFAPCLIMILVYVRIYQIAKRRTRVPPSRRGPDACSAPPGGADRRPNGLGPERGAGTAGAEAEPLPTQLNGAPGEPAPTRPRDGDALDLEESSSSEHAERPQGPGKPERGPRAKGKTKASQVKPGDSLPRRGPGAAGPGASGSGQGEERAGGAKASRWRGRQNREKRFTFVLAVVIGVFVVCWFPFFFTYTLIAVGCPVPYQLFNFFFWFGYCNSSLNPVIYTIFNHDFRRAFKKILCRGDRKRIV
Method in brief: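 Rat cerebral cortical membranes. Ki (nM) from displacement of saturable [3H]idazoxan binding at α2 sites.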

Rattus norvegicus = experiment: Compound was evaluated in vivo for the reversal of maximal inhibitory effect of clonidine at 100 ug/kg(iv) in pithed rat vas deferens preparation; assay type: functional
[3] = system: Alpha-1 adrenergic receptor (Rattus norvegicus); experiment: Compound was evaluated for its ability to antagonise the inhibitory activity of phenylephrine, relative to idazoxan at postjunctional alpha-1 adrenergic receptor in rat anococcygeus.
[4] = system: Alpha-2 adrenergic receptor (Rattus norvegicus); experiment: Compound was evaluated for its ability to antagonise the inhibitory activity of clonidine, relative to idazoxan at prejunctional alpha-2 adrenergic receptor in rat vas deferens.
[5] = molecular target: T3, Adrenergic receptor alpha-1 (Rattus norvegicus) (UniProt P15823+P23944+P43140); experiment: Compound was evaluated for the antagonist potency at postjunctional alpha-1 adrenergic receptor in pithed rat diastolic bp test; assay type: functional
Method in brief: (§1)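 Pithed rats; iv dose (μg/kg) giving a 2-fold shift (DR2) of the cirazoline dose-response curve on diastolic blood pressure. Separate groups, n = 6 minimum.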

[6] = molecular target: T4, Adenosine receptor A1 (Rattus norvegicus) (UniProt P25099); experiment: Compound was evaluated for its ability to antagonise the inhibitory activity of phenylephrine, relative to idazoxan at postjunctional alpha-1 adrenergic receptor in rat anococcygeus; assay type: functional
T4 sequence (whole entry): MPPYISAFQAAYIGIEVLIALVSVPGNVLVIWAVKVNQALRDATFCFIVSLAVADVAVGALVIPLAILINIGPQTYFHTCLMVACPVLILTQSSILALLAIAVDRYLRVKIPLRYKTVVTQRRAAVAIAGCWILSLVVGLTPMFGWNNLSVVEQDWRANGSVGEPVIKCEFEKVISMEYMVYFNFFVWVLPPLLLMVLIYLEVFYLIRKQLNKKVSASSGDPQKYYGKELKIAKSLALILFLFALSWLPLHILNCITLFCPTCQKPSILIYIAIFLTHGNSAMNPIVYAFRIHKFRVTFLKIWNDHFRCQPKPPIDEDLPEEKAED

[7] = molecular target: T3, Adrenergic receptor alpha-1 (Rattus norvegicus); experiment: Compound was evaluated for the antagonist potency at postjunctional alpha-1 adrenergic receptor in pithed rat diastolic bp test,; assay type: functional; method in brief: as §1
[8] = molecular target: Adenosine A2 receptor (Rattus norvegicus) (UniProt P29276+P30543); experiment: Compound was evaluated for its ability to antagonise the inhibitory activity of clonidine, relative to idazoxan at prejunctional alpha-2 adrenergic receptor in rat vas deferens; assay type: functional, tissue-based

Row | SMILES | Ki [1] | Ki [2] | AD50 (Rattus norvegicus) | further results
1 | C=C(C)C1(C2=NCCN2)COc2ccccc2O1 (single isomer, unassigned; (+)) [listing 1 of 2 here] | 46439 nM | 8734 nM | >14.444 mg/kg | –
2 | CC1(C2=NCCN2)COc2ccccc2O1 (single isomer, unassigned; (+)) [listing 1 of 2 here] | 285 nM | 2.4 nM | 0.0258 mg/kg | –
3 | C=C(C)C1(C2=NCCN2)COc2ccccc2O1 (single isomer, unassigned; (+)) [listing 2 of 2 here] | – | – | – | Antagonist potency [3]: 0.03; Antagonist potency [4]: 0.0003
4 | CC1(C2=NCCN2)COc2ccccc2O1 (single isomer, unassigned; (+)) [listing 2 of 2 here] | – | – | – | Antagonist potency [3]: 0.09; Antagonist potency [4]: 1.3
5 | COC1(C2=NCCN2)COc2ccccc2O1 (single isomer, unassigned; (+)) [listing 2 of 2 here] | – | – | – | Antagonist potency [5]: 58.9
6 | CC1(C2=NCCN2)COc2ccccc2O1 (single isomer, unassigned; (-)) [listing 1 of 2 here] | 13329 nM | 487 nM | 2.567 mg/kg | –
7 | CC1(C2=NCCN2)COc2ccccc2O1 (single isomer, unassigned; (-)) [listing 2 of 2 here] | – | – | – | Antagonist potency [4]: 0.005; Antagonist potency [6]: < 0.023
8 | COC1(C2=NCCN2)COc2ccccc2O1 (single isomer, unassigned; (-)) [listing 2 of 2 here] | – | – | – | Antagonist potency [7]: 12800
9 | COC1(C2=NCCN2)COc2ccccc2O1 (stereo in doubt; 4) [listing 2 of 2 here] | – | – | – | Antagonist potency [5]: 176
10 | CC1(C2=NCCN2)COc2ccccc2O1 (stereo in doubt; 7) [listing 1 of 2 here] | 449 nM | 4.4 nM | 0.0527 mg/kg | –
11 | CC1(C2=NCCN2)COc2ccccc2O1 (stereo in doubt; 7) [listing 2 of 2 here] | – | – | – | Antagonist potency [3]: 0.28; Antagonist potency [8]: 0.67
12 | C=C(C)C1(C2=NCCN2)COc2ccccc2O1 (stereo in doubt; 10) [listing 1 of 2 here] | 1794 nM | 16.3 nM | 0.0712 mg/kg | –
13 | C=C(C)C1(C2=NCCN2)COc2ccccc2O1 (stereo in doubt; 10) [listing 2 of 2 here] | – | – | – | Antagonist potency [3]: 0.07; Antagonist potency [4]: 0.4
14 | C=C(C)C1(C2=NCCN2)COc2ccccc2O1 (stereo in doubt; 12) [listing 2 of 2 here] | – | – | – | Antagonist potency [3]: 0.6; Antagonist potency [4]: 0.8

Second part, led by results:

Row | Ki [1] | Ki [2] | SMILES | AD50 (Rattus norvegicus) | further results
15 | 27 nM | 0.36 nM | COC1(C2=NCCN2)COc2ccccc2O1 (single isomer, unassigned; (+)) [listing 1 of 2 here] | 0.00225 mg/kg | –
16 | 6763 nM | 256 nM | COC1(C2=NCCN2)COc2ccccc2O1 (single isomer, unassigned; (-)) [listing 1 of 2 here] | 0.786 mg/kg | –
17 | 66 nM | 0.8 nM | COC1(C2=NCCN2)COc2ccccc2O1 (stereo in doubt; 4) [listing 1 of 2 here] | 0.00268 mg/kg | –
18 | 1473 nM | 8 nM | C=C(C)C1(C2=NCCN2)COc2ccccc2O1 (stereo in doubt; 12) [listing 1 of 2 here] | 0.0539 mg/kg | –
